# Legend:
# Candida tropicalis [1] = experiment: Antifungal activity against Candida tropicalis after 48 to 72 hrs; assay type: functional
# Method in brief: (§1)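 MFC: after the MIC read, 30-μl aliquots from each well without visible growth were plated onto Sabouraud dextrose agar and incubated at 35°C. Reading was at 48–72 h for yeasts and up to 7 days for molds. MFC was the lowest concentration with no colonies.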
# [2] = tested on: Meyerozyma guilliermondii; experiment: Antifungal activity against Candida guilliermondii after 48 to 72 hrs; assay type: functional; method in brief: as §1
# Candida parapsilosis [3] = experiment: Antifungal activity against Candida parapsilosis after 48 to 72 hrs; assay type: functional; method in brief: as §1
# Aspergillus flavus [4] = experiment: Antifungal activity against Aspergillus flavus 05-203758 after 24 to 72 hrs by broth microdilution method; assay type: functional
# Method in brief: (§2)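 Broth microdilution MIC per CLSI M27-A3 (yeasts) or M38-A2 (molds). RPMI 1640 with L-glutamine, without bicarbonate, buffered to pH 7.0 with 0.165 M MOPS. Final test range for the compounds was 0.175–87.5 μM. Incubation at 35°C with visual reading at 24–72 h. MIC was the lowest concentration giving 100% inhibition versus the growth control (azoles 50% or 100%, by organism). Each isolate was run in duplicate in two independent experiments.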
# Lichtheimia corymbifera = experiment: Antifungal activity against Absidia corymbifera 04-200170 after 24 to 72 hrs by broth microdilution method; assay type: functional; method in brief: as §2
# [5] = tested on: Cryptococcus gattii species complex; experiment: Antifungal activity against Cryptococcus gattii after 48 to 72 hrs; assay type: functional, Cryptococcus bacillisporus; method in brief: as §1
# Rhizopus arrhizus [6] = experiment: Antifungal activity against Rhizopus oryzae 05-203111 after 48 to 72 hrs; assay type: functional
# Method in brief: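 After the broth microdilution MIC read, suspension from every well without visible growth was plated onto Sabouraud dextrose agar and incubated at 35°C, up to 7 days for molds. MFC was taken as the lowest drug concentration with no colonies.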
# Scedosporium apiospermum = experiment: Antifungal activity against Scedosporium apiospermum 05-203100 after 24 to 72 hrs by broth microdilution method; assay type: functional
# Method in brief: (§3)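 Mold isolates subcultured on potato dextrose agar, then tested by CLSI M38-A2 broth microdilution in RPMI 1640 (L-glutamine, no bicarbonate) buffered to pH 7.0 with 0.165 M MOPS. Compounds were dissolved in water and tested at a final 0.175–87.5 μM. Plates were incubated at 35°C. MIC was read visually as the lowest concentration giving 100% inhibition versus the growth control. Each isolate was run in duplicate in two independent experiments.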
# Candida parapsilosis [7] = experiment: Antifungal activity against Candida parapsilosis ATCC 22019 after 24 to 72 hrs by broth microdilution method; assay type: functional; conditions: Lodderomyces parapsilosis; method in brief: as §2
# Aspergillus fumigatus [8] = experiment: Antifungal activity against Aspergillus fumigatus ATCC 204305 after 24 to 72 hrs by broth microdilution method; assay type: functional; method in brief: as §2
# Clavispora lusitaniae [9] = experiment: Antifungal activity against Candida lusitaniae after 24 to 72 hrs by broth microdilution method; assay type: functional; method in brief: as §2
# Fusarium solani = experiment: Antifungal activity against Fusarium solani 04-203102 after 24 to 72 hrs by broth microdilution method; assay type: functional; method in brief: as §3
# Pichia kudriavzevii [10] = experiment: Antifungal activity against Candida krusei after 24 to 72 hrs by broth microdilution method; assay type: functional; method in brief: as §2
# Aspergillus flavus [11] = experiment: Antifungal activity against Aspergillus flavus ATCC 204304 after 24 to 72 hrs by broth microdilution method; assay type: functional; method in brief: as §2
# Candida albicans [12] = experiment: Antifungal activity against Candida albicans after 48 to 72 hrs; assay type: functional; method in brief: as §1
# Rhizopus arrhizus [13] = experiment: Antifungal activity against Rhizopus oryzae 05-203111 after 24 to 72 hrs by broth microdilution method; assay type: functional; method in brief: as §3
# Aspergillus flavus [14] = experiment: Antifungal activity against Aspergillus flavus ATCC 204304 after 48 to 72 hrs; assay type: functional; method in brief: as §1
# Exophiala spinifera = experiment: Antifungal activity against Exophiala spinifera 03-200803 after 24 to 72 hrs by broth microdilution method; assay type: functional; method in brief: as §3
# Pichia kudriavzevii [15] = experiment: Antifungal activity against Candida krusei 04-202328 after 24 to 72 hrs by broth microdilution method; assay type: functional; method in brief: as §2
# Candida parapsilosis [16] = experiment: Antifungal activity against Candida parapsilosis after 24 to 72 hrs by broth microdilution method; assay type: functional; conditions: Lodderomyces parapsilosis; method in brief: as §2
# [17] = tested on: Cryptococcus gattii species complex; experiment: Antifungal activity against Cryptococcus gattii 05-200122 after 24 to 72 hrs by broth microdilution method; assay type: functional, Cryptococcus bacillisporus; method in brief: as §2
# Candida tropicalis [18] = experiment: Antifungal activity against Candida tropicalis 04-202361 after 24 to 72 hrs by broth microdilution method; assay type: functional; method in brief: as §2
# Candida parapsilosis [19] = experiment: Antifungal activity against Candida parapsilosis 04-202398 after 24 to 72 hrs by broth microdilution method; assay type: functional; conditions: Lodderomyces parapsilosis; method in brief: as §2
# [20] = tested on: Meyerozyma guilliermondii; experiment: Antifungal activity against Candida guilliermondii after 24 to 72 hrs by broth microdilution method; assay type: functional; method in brief: as §2
# Candida dubliniensis [21] = experiment: Antifungal activity against Candida dubliniensis after 48 to 72 hrs; assay type: functional; method in brief: as §1
# Nakaseomyces glabratus = experiment: Antifungal activity against Candida glabrata 04-202345 after 24 to 72 hrs by broth microdilution method; assay type: functional; method in brief: as §2
# Clavispora lusitaniae [22] = experiment: Antifungal activity against Candida lusitaniae after 48 to 72 hrs; assay type: functional; method in brief: as §1
# Cryptococcus neoformans [23] = experiment: Antifungal activity against Cryptococcus neoformans ATCC 90112 after 24 to 72 hrs by broth microdilution method; assay type: functional; method in brief: as §2
# Aspergillus terreus = experiment: Antifungal activity against Aspergillus terreus 05-202844 after 24 to 72 hrs by broth microdilution method; assay type: functional; method in brief: as §2
# Aspergillus fumigatus [24] = experiment: Antifungal activity against Aspergillus fumigatus 05-203114 after 24 to 72 hrs by broth microdilution method; assay type: functional; method in brief: as §2
# Candida albicans [25] = experiment: Antifungal activity against Candida albicans ATCC 10231 after 24 to 72 hrs by broth microdilution method; assay type: functional; method in brief: as §2
# [26] = Toxicity against human erythrocytes assessed as hemolysis; assay type: cell-based, Erythrocyte
# Cryptococcus neoformans [27] = experiment: Antifungal activity against Cryptococcus neoformans 05-202523 after 48 to 72 hrs; assay type: functional; method in brief: as §1
# [28] = Antifungal activity against Paecilomyces lilacinus 05-200601 after 24 to 72 hrs by broth microdilution method; assay type: functional; conditions: Purpureocillium lilacinum; method in brief: as §3
# Candida dubliniensis [29] = experiment: Antifungal activity against Candida dubliniensis after 24 to 72 hrs by broth microdilution method; assay type: functional; method in brief: as §2
# Pichia kudriavzevii [30] = experiment: Antifungal activity against Candida krusei ATCC 6258 after 24 to 72 hrs by broth microdilution method; assay type: functional; method in brief: as §2
# [31] = Antifungal activity against Exophiala jeanselmei 03-200268 after 24 to 72 hrs by broth microdilution method; assay type: functional; method in brief: as §2
# [32] = tested on: Cryptococcus gattii species complex; experiment: Antifungal activity against Cryptococcus gattii after 24 to 72 hrs by broth microdilution method; assay type: functional, Cryptococcus bacillisporus; method in brief: as §2
smiles,measurement,setting,value
CCCCCc1cc[n+](CCCCCCCCCCCC[n+]2ccc(CCCCC)c(C)c2)cc1C.[Cl-].[Cl-],MFC50,Candida tropicalis [1],0.79 µg/mL
same,MFC90,Candida tropicalis [1],1.56 µg/mL
same,MFC,Candida tropicalis [1]; Candida tropicalis,0.39 µg/mL
same,MFC50,[2],0.79 µg/mL
same,MFC90,[2],1.56 µg/mL
same,MFC,[2]; Meyerozyma guilliermondii,0.39 µg/mL
same,MFC50,Candida parapsilosis [3],49.5 µg/mL
same,MFC90,Candida parapsilosis [3],49.5 µg/mL
same,MFC,Candida parapsilosis [3]; Lodderomyces parapsilosis,49.5 µg/mL
same,MIC,Aspergillus flavus [4],25.3 µg/mL
same,MIC,Lichtheimia corymbifera,50.7 µg/mL
same,MFC50,[5],0.79 µg/mL
same,MFC90,[5],0.79 µg/mL
same,MFC,[5]; Cryptococcus gattii species complex,0.79 µg/mL
same,MFC,Rhizopus arrhizus [6],6.3 µg/mL
same,MIC,Scedosporium apiospermum,6.3 µg/mL
same,MIC,Candida parapsilosis [7],0.79 µg/mL
same,MIC,Aspergillus fumigatus [8],25.3 µg/mL
same,MIC,Clavispora lusitaniae [9],2.71 µg/mL
same,MIC50,Clavispora lusitaniae [9],3.11 µg/mL
same,MIC90,Clavispora lusitaniae [9],3.11 µg/mL
same,MIC,Fusarium solani,12.7 µg/mL
same,MIC,Pichia kudriavzevii [10],3.12 µg/mL
same,MIC50,Pichia kudriavzevii [10],3.11 µg/mL
same,MIC90,Pichia kudriavzevii [10],6.22 µg/mL
same,MIC,Aspergillus flavus [11],12.7 µg/mL
same,MFC50,Candida albicans [12],1.56 µg/mL
same,MFC90,Candida albicans [12],1.56 µg/mL
same,MFC,Candida albicans [12]; Candida albicans,0.79 µg/mL
same,MIC,Rhizopus arrhizus [13],1.58 µg/mL
same,MFC,Aspergillus flavus [14],25.3 µg/mL
same,MIC,Exophiala spinifera,0.79 µg/mL
same,MIC,Pichia kudriavzevii [15],6.3 µg/mL
same,MIC,Candida parapsilosis [16],30.6 µg/mL
same,MIC50,Candida parapsilosis [16],24.9 µg/mL
same,MIC90,Candida parapsilosis [16],49.5 µg/mL
same,MIC,[17],0.79 µg/mL
same,MIC,Candida tropicalis [18],0.79 µg/mL
same,MIC,Candida parapsilosis [19],25.3 µg/mL
same,MIC,[20],0.903 µg/mL
same,MIC50,[20],0.79 µg/mL
same,MIC90,[20],1.56 µg/mL
same,MFC50,Candida dubliniensis [21],0.79 µg/mL
same,MFC90,Candida dubliniensis [21],1.56 µg/mL
same,MFC,Candida dubliniensis [21]; Candida dubliniensis,0.79 µg/mL
same,MIC,Nakaseomyces glabratus,0.79 µg/mL
same,MFC50,Clavispora lusitaniae [22],3.11 µg/mL
same,MFC90,Clavispora lusitaniae [22],6.22 µg/mL
same,MFC,Clavispora lusitaniae [22]; Clavispora lusitaniae,1.56 µg/mL
same,MIC,Cryptococcus neoformans [23],0.79 µg/mL
same,MIC,Aspergillus terreus,0.7 µg/mL
same,MIC,Aspergillus fumigatus [24],25.3 µg/mL
same,MIC,Candida albicans [25],1.58 µg/mL
same,HC50,[26],> 129 µM
same,IC50,[26],> 48 µM
same,MFC,Cryptococcus neoformans [27],25.3 µg/mL
same,MIC,[28],> 50.7 µg/mL
same,MIC,Candida dubliniensis [29],0.908 µg/mL
same,MIC50,Candida dubliniensis [29],0.79 µg/mL
same,MIC90,Candida dubliniensis [29],0.79 µg/mL
same,MIC,Pichia kudriavzevii [30],6.3 µg/mL
same,MIC,[31],1.58 µg/mL
same,MIC,[32],0.79 µg/mL
same,MIC50,[32],0.79 µg/mL
same,MIC90,[32],0.79 µg/mL
